In ChEMBL document CHEMBL1142436, “Design and synthesis of 4-substituted indolo[3,2-e][1,2,3]triazolo[1,5-a]pyrimidine derivatives with antitumor activity” (2008):

What was measured:
Type in all cases: functional
MCF7 [1] = experiment: Growth inhibition of human MCF7 cells after 48 hrs; settings: MCF7, 48 h
Outline: (§1)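 NCI ~60-line screen. Cells were grown in RPMI 1640 with 5% FBS and 2 mM L-glutamine and plated at 5000–40000 cells/well. After a 24 h preincubation, five drug concentrations from DMSO stocks were added for 48 h at 37 °C. Cells were TCA-fixed, stained with SRB and read at 515 nm. GI50 was taken from time-zero and control absorbances and reported as pGI50.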

UO-31 = experiment: Growth inhibition of human UO31 cells after 48 hrs; settings: UO-31, 48 h
Outline: (§2)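 NCI 60-line screen: cells in RPMI 1640 with 5% FBS and 2 mM L-glutamine, plated at 5000–40000 cells/well, grown 24 h (37 °C, 5% CO₂), then exposed to five 10-fold or ½-log dilutions (DMSO stock) for 48 h. Fixed with TCA (final 10% for adherent cells, 16% for suspension cells), then SRB stained with absorbance at 515 nm. GI50 from percentage growth relative to time-zero and control wells.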

PC-3 = experiment: Growth inhibition of human PC3 cells after 48 hrs; settings: PC-3, 48 h; outline: as §1
M14 = experiment: Growth inhibition of human M14 cells after 48 hrs; settings: M14, 48 h; outline: as §1
SR = experiment: Growth inhibition of human SR cells after 48 hrs; outline: as §2
MDA-MB-435 = experiment: Growth inhibition of human MDA-MB435 cells after 48 hrs; settings: MDA-MB-435, 48 h; outline: as §1
HCT-15 = experiment: Growth inhibition of human HCT15 cells after 48 hrs; settings: HCT-15, 48 h; outline: as §1
UACC-257 = experiment: Growth inhibition of human UACC257 cells after 48 hrs; settings: UACC-257, 48 h; outline: as §2
BT-549 = experiment: Growth inhibition of human BT549 cells after 48 hrs; settings: BT-549, 48 h; outline: as §1
LOX IMVI = experiment: Growth inhibition of human LOXIMVI cells after 48 hrs; outline: as §1
HOP-92 = experiment: Growth inhibition of human HOP92 cells after 48 hrs; settings: HOP-92, 48 h; outline: as §1
SF-539 = experiment: Growth inhibition of human SF539 cells after 48 hrs; settings: SF-539, 48 h; outline: as §1
KM12 = experiment: Growth inhibition of human KM12 cells after 48 hrs; settings: KM12, 48 h; outline: as §1
MDA-MB-231 = experiment: Growth inhibition of human MDA-MB-231 cells after 48 hrs; settings: MDA-MB-231, 48 h; outline: as §1
HCT-116 = experiment: Growth inhibition of human HCT116 cells after 48 hrs; settings: HCT-116, 48 h; outline: as §1
UACC-62 = experiment: Growth inhibition of human UACC62 cells after 48 hrs; settings: UACC-62, 48 h; outline: as §2
NCI-H322M = experiment: Growth inhibition of human NCI-H322M cells after 48 hrs; outline: as §1
EKVX = experiment: Growth inhibition of human EKVX cells after 48 hrs; outline: as §1
HL-60 = experiment: Growth inhibition of human HL60 cells after 48 hrs; settings: HL-60, 48 h; outline: as §1
SN12C = experiment: Growth inhibition of human SN12C cells after 48 hrs; outline: as §2
HOP-62 = experiment: Growth inhibition of human HOP62 cells after 48 hrs; settings: HOP-62, 48 h; outline: as §1
Malme-3M = experiment: Growth inhibition of human MALME3M cells after 48 hrs; outline: as §1
ACHN = experiment: Growth inhibition of human ACHN cells after 48 hrs; outline: as §1
HT-29 = experiment: Growth inhibition of human HT29 cells after 48 hrs; settings: HT-29, 48 h; outline: as §1
K562 = experiment: Growth inhibition of human K562 cells after 48 hrs; settings: K562, 48 h; outline: as §1
OVCAR-3 = experiment: Growth inhibition of human OVCAR-3 cells after 48 hrs; settings: OVCAR-3, 48 h; outline: as §1
RXF 393 = experiment: Growth inhibition of human RXF393 cells after 48 hrs; settings: RXF 393, 48 h; outline: as §1
SF-268 [2] = experiment: Growth inhibition of human SF268 cells after 48 hrs; settings: SF-268, 48 h; outline: as §1
RPMI-8226 = experiment: Growth inhibition of human RPMI8226 cells after 48 hrs; settings: RPMI-8226, 48 h; outline: as §1
SK-MEL-2 = experiment: Growth inhibition of human SK-MEL2 cells after 48 hrs; settings: SK-MEL-2, 48 h; outline: as §1
SW-620 = experiment: Growth inhibition of human SW620 cells after 48 hrs; settings: SW-620, 48 h; outline: as §2
U-251 = experiment: Growth inhibition of human U251 cells after 48 hrs; settings: U-251, 48 h; outline: as §2
IGROV-1 = experiment: Growth inhibition of human IGROV1 cells after 48 hrs; settings: IGROV-1, 48 h; outline: as §1
[3] = Growth inhibition of human HS578T cells after 48 hrs; settings: Hs-578T; outline: as §1
TK-10 = experiment: Growth inhibition of human TK10 cells after 48 hrs; settings: TK-10, 48 h; outline: as §2
NCI/ADR-RES = experiment: Growth inhibition of human NCI/ADR-RES cells after 48 hrs; outline: as §1
DU-145 = experiment: Growth inhibition of human DU145 cells after 48 hrs; settings: DU-145, 48 h; outline: as §1
CCRF-CEM = experiment: Growth inhibition of human CCRF-CEM cells after 48 hrs; outline: as §1
OVCAR-4 = experiment: Growth inhibition of human OVCAR4 cells after 48 hrs; settings: OVCAR-4, 48 h; outline: as §1
SNB-19 = experiment: Growth inhibition of human SNB19 cells after 48 hrs; settings: SNB-19, 48 h; outline: as §2
SK-MEL-28 = experiment: Growth inhibition of human SK-MEL28 cells after 48 hrs; settings: SK-MEL-28, 48 h; outline: as §1
NCI-H522 = experiment: Growth inhibition of human NCI-H522 cells after 48 hrs; settings: NCI-H522, 48 h; outline: as §1
786-0 = experiment: Growth inhibition of human 786-0 cells after 48 hrs; settings: 786-0, 48 h; outline: as §1
OVCAR-8 = experiment: Growth inhibition of human OVCAR8 cells after 48 hrs; settings: OVCAR-8, 48 h; outline: as §1
SK-MEL-5 = experiment: Growth inhibition of human SK-MEL5 cells after 48 hrs; settings: SK-MEL-5, 48 h; outline: as §1
HCC 2998 = experiment: Growth inhibition of human HCC2998 cells after 48 hrs; settings: HCC 2998, 48 h; outline: as §1
A498 = experiment: Growth inhibition of human A498 cells after 48 hrs; settings: A498, 48 h; outline: as §1
A549 = experiment: Growth inhibition of human A549 cells after 48 hrs; settings: A549, 48 h; outline: as §1
NCI-H226 = experiment: Growth inhibition of human NCI-H226 cells after 48 hrs; settings: NCI-H226, 48 h; outline: as §1
COLO 205 = experiment: Growth inhibition of human COLO205 cells after 48 hrs; settings: COLO 205, 48 h; outline: as §1
MOLT-4 = experiment: Growth inhibition of human MOLT4 cells after 48 hrs; settings: MOLT-4, 48 h; outline: as §1
OVCAR-5 = experiment: Growth inhibition of human OVCAR5 cells after 48 hrs; settings: OVCAR-5, 48 h; outline: as §1
CAKI-1 = experiment: Growth inhibition of human CAKI1 cells after 48 hrs; settings: CAKI-1, 48 h; outline: as §1
NCI-H460 [4] = experiment: Growth inhibition of human NCI-H460 cells after 48 hrs; settings: NCI-H460, 48 h; outline: as §1
SF-295 = experiment: Growth inhibition of human SF295 cells after 48 hrs; settings: SF-295, 48 h; outline: as §1
SK-OV-3 = experiment: Growth inhibition of human SKOV3 cells after 48 hrs; settings: SK-OV-3, 48 h; outline: as §2
SNB-75 = experiment: Growth inhibition of human SNB75 cells after 48 hrs; settings: SNB-75, 48 h; outline: as §2
T47D = experiment: Growth inhibition of human T47D cells after 48 hrs; outline: as §2
NCI-H23 = experiment: Growth inhibition of human NCI-H23 cells after 48 hrs; settings: Homo sapiens, NCI-H23, 48 h; outline: as §1
MCF7 [5] = experiment: Antitumor activity against human MCF7 cells at 0.1 mM after 48 hrs
Outline: (§3)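 Prescreen run under the NCI Developmental Therapeutic Program. Agents were tested at a single concentration of 10^-4 M against a three-line panel (MCF7, NCI-H460, SF-268).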

NCI-H460 [6] = experiment: Antitumor activity against human NCI-H460 cells at 0.1 mM after 48 hrs; outline: as §3
SF-268 [7] = experiment: Antitumor activity against human SF268 cells at 0.1 mM after 48 hrs; outline: as §3

Structure (SMILES): Cn1c2ccccc2c2c(=O)n(CCCC(=O)N(C(=O)NC3CCCCC3)C3CCCCC3)c3c(-c4ccccc4)nnn3c21
- GI50 (MCF7 [1]): 64.6 µM
- GI50 (UO-31): > 100 µM
- GI50 (PC-3): > 100 µM
- GI50 (M14): > 100 µM
- GI50 (SR): > 100 µM
- GI50 (MDA-MB-435): > 100 µM
- GI50 (HCT-15): > 100 µM
- GI50 (UACC-257): > 100 µM
- GI50 (BT-549): 72.4 µM
- GI50 (LOX IMVI): > 100 µM
- GI50 (HOP-92): > 100 µM
- GI50 (SF-539): 38 µM
- GI50 (KM12): > 100 µM
- GI50 (MDA-MB-231): 72.4 µM
- GI50 (HCT-116): 91.2 µM
- GI50 (UACC-62): > 100 µM
- GI50 (NCI-H322M): > 100 µM
- GI50 (EKVX): > 100 µM
- GI50 (HL-60): > 100 µM
- GI50 (SN12C): > 100 µM
- GI50 (HOP-62): > 100 µM
- GI50 (Malme-3M): > 100 µM
- GI50 (ACHN): > 100 µM
- GI50 (HT-29): > 100 µM
- GI50 (K562): > 100 µM
- GI50 (OVCAR-3): > 100 µM
- GI50 (RXF 393): 63.1 µM
- GI50 (SF-268 [2]): 97.7 µM
- GI50 (RPMI-8226): > 100 µM
- GI50 (SK-MEL-2): > 100 µM
- GI50 (SW-620): > 100 µM
- GI50 (U-251): > 100 µM
- GI50 (IGROV-1): 15.5 µM
- GI50 [3]: > 100 µM
- GI50 (TK-10): > 100 µM
- GI50 (NCI/ADR-RES): 95.5 µM
- GI50 (DU-145): > 100 µM
- GI50 (CCRF-CEM): > 100 µM
- GI50 (OVCAR-4): 38 µM
- GI50 (SNB-19): > 100 µM
- GI50 (SK-MEL-28): > 100 µM
- GI50 (NCI-H522): 69.2 µM
- GI50 (786-0): > 100 µM
- GI50 (OVCAR-8): > 100 µM
- GI50 (SK-MEL-5): > 100 µM
- GI50 (HCC 2998): > 100 µM
- GI50 (A498): 66.1 µM
- GI50 (A549): > 100 µM
- GI50 (NCI-H226): > 100 µM
- GI50 (COLO 205): > 100 µM
- GI50 (MOLT-4): > 100 µM
- GI50 (OVCAR-5): > 100 µM
- GI50 (CAKI-1): > 100 µM
- GI50 (NCI-H460 [4]): > 100 µM
- GI50 (SF-295): 79.4 µM
- GI50 (SK-OV-3): > 100 µM
- GI50 (SNB-75): 44.7 µM
- GI50 (T47D): 56.2 µM
- GI50 (NCI-H23): > 100 µM

Structure (SMILES): COC(=O)C(Cc1c[nH]cn1)NC(=O)CCCn1c(=O)c2c3ccccc3n(C)c2n2nnc(-c3ccccc3)c12 (configuration not stated)
- Activity (MCF7 [5]): 116%
- Activity (NCI-H460 [6]): 117%
- Activity (SF-268 [7]): 128%
